According to ChEMBL document CHEMBL1123539, “[p-[(Thienylcarbonyl)amino]phenoxy]propanolamines derivatives as diuretic and beta-adrenergic receptor blocking agents” (1986):
One block for each molecule: values may come before it.

How the values were obtained:
Rattus norvegicus [1] = test: Compound was tested for oral salidiuretic activity (control/drug treatment value) in rats expressed as urinary output. at a dose of 16 mg/kg; 6.42/9; assay type: functional, Urine
Rattus norvegicus [2] = test: Compound was tested for oral salidiuretic activity (control/drug treatment value) in rats expressed in Na+, mequiv/6 hr at a dose of 64 mg/kg; 0.207/0.766; assay type: functional, Urine
[3] = biological target: Beta-1 adrenergic receptor (Homo sapiens) (UniProt P08588); test: Compound was tested for beta-1 adrenergic receptor blocking activity in conscious rats after 1 hr; conditions: Rattus norvegicus; target entry is the homologue from another species
[4] = biological target: Beta-2 adrenergic receptor (Rattus norvegicus) (UniProt P10608); test: The compound was tested for beta-2 adrenergic receptor blocking activity in conscious rats after 1 hr
Rattus norvegicus [5] = test: Compound was tested for oral salidiuretic activity (control/drug treatment value) in rats expressed as urinary output. at a dose of 32 mg/kg at 0-6 h; 9.99/13.01; assay type: functional, Urine
Rattus norvegicus [6] = test: Compound was tested for oral salidiuretic activity (control/drug treatment value) in rats expressed in Na+, mequiv/6 hr at a dose of 32 mg/kg; 0.259/0.680; assay type: functional, Urine
Rattus norvegicus [7] = test: Compound was tested for oral salidiuretic activity (control/drug treatment value) in rats expressed as urinary output. at a dose of 128 mg/kg; 6.42/15.08; assay type: functional, Urine
Rattus norvegicus [8] = test: Compound was tested for oral salidiuretic activity (control/drug treatment value) in rats expressed as urinary output. at a dose of 32 mg/kg at 0-2h; 7.42/9.64; assay type: functional, Urine
Rattus norvegicus [9] = test: Compound was tested for oral salidiuretic activity (control/drug treatment value) in rats expressed in Na+, mequiv/6 hr at a dose of 128 mg/kg;. 207/1.364; assay type: functional, Urine
Rattus norvegicus [10] = test: Compound was tested for oral salidiuretic activity (control/drug treatment value) in rats expressed in Na+, mequiv/6 hr at a dose of 16 mg/kg; 0.207/0.554; assay type: functional, Urine
[11] = biological target: Beta-2 adrenergic receptor (Canis lupus familiaris) (UniProt P54833); test: The compound was tested for beta-2 adrenergic receptor blocking activity in dogs
How it was run: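 In two dogs, drugs were injected via a cannulated saphenous vein, with increasing doses given every 30 min and each animal used once per substance. Isoproterenol-induced changes in diastolic arterial pressure after each dose were compared with isoproterenol control responses to calculate percent blockade. ID50 (50% inhibition) was estimated from the dose-response curve.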

Rattus norvegicus [12] = test: Compound was tested for oral salidiuretic activity (control/drug treatment value) in rats expressed as urinary output. at a dose of 32 mg/kg; 6.42/9.83; assay type: functional, Urine
Rattus norvegicus [13] = test: Compound was tested for oral salidiuretic activity (control/drug treatment value) in rats expressed as urinary output. at a dose of 32 mg/kg at 0-4 h; 9.02/11.67; assay type: functional, Urine
[14] = biological target: Beta-1 adrenergic receptor (Homo sapiens) (UniProt P08588); test: Compound was tested for beta-1 adrenergic receptor blocking activity in dogs; conditions: Canis lupus familiaris; target entry is the homologue from another species
Rattus norvegicus [15] = test: Compound was tested for oral salidiuretic activity (control/drug treatment value) in rats expressed as urinary output. at a dose of 64 mg/kg; 6.42/11.25; assay type: functional, Urine
Rattus norvegicus [16] = test: Compound was tested for oral salidiuretic activity (control/drug treatment value) in rats expressed in Na+, mequiv/6 hr at a dose of 32 mg/kg; 0.207/0.626; assay type: functional, Urine
[17] = biological target: Beta-1 adrenergic receptor (Homo sapiens) (UniProt P08588); test: Compound was tested for beta-1 adrenergic receptor blocking activity in conscious rats after 5 hr; conditions: Rattus norvegicus; target entry is the homologue from another species
[18] = biological target: Beta-1 adrenergic receptor (Homo sapiens) (UniProt P08588); conditions: Canis lupus familiaris
[19] = biological target: Beta-2 adrenergic receptor (Canis lupus familiaris) (UniProt P54833)
Rattus norvegicus [20] = test: Compound was tested for oral salidiuretic activity (control/drug treatment value) in rats expressed in Na+, mequiv/6 h at a dose of 128 mg/kg; 0.177/0.304; assay type: functional, Urine
Rattus norvegicus [21] = test: Compound was tested for oral salidiuretic activity (control/drug treatment value) in rats expressed as urinary output. at a dose of 128 mg/kg; 7.87/8.70; assay type: functional, Urine
Rattus norvegicus [22] = test: Compound was tested for oral salidiuretic activity (control/drug treatment value) in rats expressed in Na+, mequiv/6 hr at a dose of 32 mg/kg; 0.140/0.417; assay type: functional, Urine
Rattus norvegicus [23] = test: Compound was tested for oral salidiuretic activity (control/drug treatment value) in rats expressed as urinary output. at a dose of 32 mg/kg; 10.33/10.08; assay type: functional, Urine
Rattus norvegicus [24] = test: Compound was tested for oral salidiuretic activity (control/drug treatment value) in rats expressed in Na+, mequiv/6 hr at a dose of 128 mg/kg; 0.163/0.133; assay type: functional, Urine
Rattus norvegicus [25] = test: Compound was tested for oral salidiuretic activity (control/drug treatment value) in rats expressed as urinary output. at a dose of 128 mg/kg; 8.72/8.02; assay type: functional, Urine
Rattus norvegicus [26] = test: Compound was tested for oral salidiuretic activity (control/drug treatment value) in rats expressed in Na+, mequiv/6 hr at a dose of 128 mg/kg; 0.163/0.139; assay type: functional, Urine
Rattus norvegicus [27] = test: Compound was tested for oral salidiuretic activity (control/drug treatment value) in rats expressed as urinary output. at a dose of 128 mg/kg; 8.72/8.15; assay type: functional, Urine
Rattus norvegicus [28] = test: Compound was tested for oral salidiuretic activity (control/drug treatment value) in rats expressed as urinary output. at a dose of 128 mg/kg; 6.50/8.47; assay type: functional, Urine
Rattus norvegicus [29] = test: Compound was tested for oral salidiuretic activity (control/drug treatment value) in rats expressed in Na+, mequiv/6 hr at a dose of 128 mg/kg; 0.144/0.470; assay type: functional, Urine
Rattus norvegicus [30] = test: Compound was tested for oral salidiuretic activity (control/drug treatment value) in rats expressed as urinary output. at a dose of 128 mg/kg; 8.42/10.18; assay type: functional, Urine
Rattus norvegicus [31] = test: Compound was tested for oral salidiuretic activity (control/drug treatment value) in rats expressed in Na+, mequiv/6 hr at a dose of 128 mg/kg; 0.186/0.853; assay type: functional, Urine
Rattus norvegicus [32] = test: Compound was tested for oral salidiuretic activity (control/drug treatment value) in rats expressed in Na+, mequiv/6 h at a dose of 128 mg/kg; 0.102/0.380; assay type: functional, Urine
Rattus norvegicus [33] = test: Compound was tested for oral salidiuretic activity (control/drug treatment value) in rats expressed in Na+, mequiv/6 h at a dose of 128 mg/kg; 0.210/0.796; assay type: functional, Urine
Rattus norvegicus [34] = test: Compound was tested for oral salidiuretic activity (control/drug treatment value) in rats expressed as urinary output. at a dose of 128 mg/kg; 7.33/10.83; assay type: functional, Urine

Chain of Beta-1 adrenergic receptor (Homo sapiens) (P08588 whole entry, looked up): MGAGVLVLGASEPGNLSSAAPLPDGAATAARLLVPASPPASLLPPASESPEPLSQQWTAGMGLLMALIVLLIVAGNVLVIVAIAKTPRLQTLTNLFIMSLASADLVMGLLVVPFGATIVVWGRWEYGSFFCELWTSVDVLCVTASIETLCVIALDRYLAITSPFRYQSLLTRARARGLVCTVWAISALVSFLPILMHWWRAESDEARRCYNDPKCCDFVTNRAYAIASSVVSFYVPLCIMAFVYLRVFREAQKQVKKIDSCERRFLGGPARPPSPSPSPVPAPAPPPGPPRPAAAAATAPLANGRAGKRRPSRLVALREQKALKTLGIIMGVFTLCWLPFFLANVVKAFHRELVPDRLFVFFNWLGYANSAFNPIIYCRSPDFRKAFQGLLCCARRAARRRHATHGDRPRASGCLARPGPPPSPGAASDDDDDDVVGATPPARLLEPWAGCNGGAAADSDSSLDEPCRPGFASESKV
Chain of Beta-2 adrenergic receptor (Canis lupus familiaris) (P54833 whole entry, looked up): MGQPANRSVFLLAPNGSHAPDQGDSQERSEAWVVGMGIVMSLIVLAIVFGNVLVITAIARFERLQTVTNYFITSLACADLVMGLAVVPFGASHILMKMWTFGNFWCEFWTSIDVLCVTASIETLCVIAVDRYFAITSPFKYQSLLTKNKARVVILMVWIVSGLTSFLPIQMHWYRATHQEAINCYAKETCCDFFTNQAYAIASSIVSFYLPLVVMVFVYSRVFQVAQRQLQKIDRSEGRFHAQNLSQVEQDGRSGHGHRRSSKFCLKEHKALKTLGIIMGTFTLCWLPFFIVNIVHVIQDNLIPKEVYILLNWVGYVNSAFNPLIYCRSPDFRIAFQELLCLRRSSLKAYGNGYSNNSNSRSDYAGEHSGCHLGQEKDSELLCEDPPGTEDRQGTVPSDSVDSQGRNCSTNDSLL
Chain of Beta-2 adrenergic receptor (Rattus norvegicus) (P10608 whole entry, looked up): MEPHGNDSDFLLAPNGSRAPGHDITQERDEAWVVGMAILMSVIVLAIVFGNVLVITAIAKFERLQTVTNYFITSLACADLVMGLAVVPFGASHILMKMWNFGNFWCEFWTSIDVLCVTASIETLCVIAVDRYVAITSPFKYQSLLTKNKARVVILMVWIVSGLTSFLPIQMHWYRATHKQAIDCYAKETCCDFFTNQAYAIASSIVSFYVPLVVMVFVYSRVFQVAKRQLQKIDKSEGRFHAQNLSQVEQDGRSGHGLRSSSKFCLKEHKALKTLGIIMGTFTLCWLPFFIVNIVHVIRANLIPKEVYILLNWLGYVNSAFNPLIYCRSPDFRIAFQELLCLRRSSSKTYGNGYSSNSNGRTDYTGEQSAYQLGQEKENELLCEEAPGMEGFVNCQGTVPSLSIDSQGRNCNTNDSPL

Structure (SMILES): CC(C)NCC(O)COc1ccc(NC(=O)c2cccs2)cc1Cl (centres undefined)
ID50 [18]: 0.17 mg/kg | ID50 [19]: > 1 mg/kg | Activity (Rattus norvegicus [22]): 0.14 | Activity (Rattus norvegicus [23]): 10.33 mL

Structure (SMILES): CCOC(=O)c1cc(NC(=O)Cc2cccs2)ccc1OCC(O)CNC(C)C (centres undefined)
Activity (Rattus norvegicus [26]): 0.163 | treated urinary output (Rattus norvegicus [27]): 8.15 mL

Structure (SMILES): CCOC(=O)c1cc(NC(=O)c2ccsc2)ccc1OCC(O)CNC(C)C (centres undefined)
ID50 [18]: 0.19 mg/kg | treated urinary output (Rattus norvegicus [28]): 8.47 mL | ID50 [19]: > 1 mg/kg | Activity (Rattus norvegicus [29]): 0.144

Structure (SMILES): CCOC(=O)c1cc(NC(=O)c2ccsc2)ccc1OCC(O)CNC(C)(C)C (centres undefined)
Activity (Rattus norvegicus [30]): 8.42 mL | ID50 [18]: 0.06 mg/kg | ID50 [19]: > 1 mg/kg | Activity (Rattus norvegicus [31]): 0.186

Structure (SMILES): CC(C)(C)NCC(O)COc1ccc(NC(=O)c2cccs2)cc1C#N (centres undefined)
ID50 [18]: 0.022 mg/kg | ID50 [19]: 0.55 mg/kg | Activity (Rattus norvegicus [32]): 0.102

Structure (SMILES): CCCOC(=O)c1cc(NC(=O)c2cccs2)ccc1OCC(O)CNC(C)C (centres undefined)
Activity (Rattus norvegicus [33]): 0.21 | Activity (Rattus norvegicus [34]): 7.33 mL

Second part, led by results:

ED50 [3]: 0.00176 mg/kg | ED50 [4]: 0.00133 mg/kg | ID50 [11]: > 1 mg/kg | ID50 [14]: 0.065 mg/kg | ED50 [17]: 0.00179 mg/kg
Structure (SMILES): CCOC(=O)c1cc(NC(=O)c2cccs2)ccc1OCC(O)CNC(C)(C)C (centres undefined) [TIENOXOLOL]
treated urinary output (Rattus norvegicus [1]): 9 mL | Activity (Rattus norvegicus [2]): 0.207 | Activity (Rattus norvegicus [5]): 9.99 mL | Activity (Rattus norvegicus [6]): 0.259 | Activity (Rattus norvegicus [7]): 6.42 mL | Activity (Rattus norvegicus [8]): 7.42 mL | Activity (Rattus norvegicus [9]): 0.207 | Activity (Rattus norvegicus [10]): 0.207 | treated urinary output (Rattus norvegicus [12]): 9.83 mL | Activity (Rattus norvegicus [13]): 9.02 mL | treated urinary output (Rattus norvegicus [15]): 11.2 mL | Activity (Rattus norvegicus [16]): 0.207

ID50 [18]: 0.45 mg/kg | ID50 [19]: > 1 mg/kg
Structure (SMILES): CC(=O)c1cc(NC(=O)c2cccs2)ccc1OCC(O)CNC(C)C (centres undefined)
Activity (Rattus norvegicus [20]): 0.177 | Activity (Rattus norvegicus [21]): 7.87 mL

ID50 [18]: 0.02 mg/kg | ID50 [19]: > 1 mg/kg
Structure (SMILES): CCOC(=O)c1cc(NC(=O)Cc2ccsc2)ccc1OCC(O)CNC(C)C (centres undefined)
Activity (Rattus norvegicus [24]): 0.163 | Activity (Rattus norvegicus [25]): 8.72 mL
